Results taken from ChEMBL document CHEMBL1125739, “A new class of HIV-1-specific 6-substituted acyclouridine derivatives: synthesis and anti-HIV-1 activity of 5- or 6-substituted analogues of 1-[(2-hydroxyethoxy)methyl]-6-(phenylthio)thymine (HEPT)” (J Med Chem, 1991).

How the values were obtained:
[1] = tested on: Human immunodeficiency virus; assay: Effective concentration required to achieve 50% protection of MT-4 cells against the cytopathic effect of HIV-1 (HTLV-IIIB).; assay type: functional, organism-based; conditions: Human immunodeficiency virus 1, MT4
Outline: (§1)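 MT-4 cells at 2.5×10^5 cells/mL infected with 1000 CCID50 of the named HIV strain, then plated at once over a range of compound concentrations. Incubation at 37 °C for 4 days or 5 days. Viable cells read by MTT. EC50 is the concentration giving 50% protection from virus-induced cytopathic effect.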

MT4 [2] = assay: Cytotoxic concentration required to reduce the viability of mock-infected MT-4 cells by 50%; assay type: functional; conditions: Homo sapiens
Outline: (§2)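 Mock-infected MT-4 cells at 2.5×10^5 cells/mL plated with various concentrations of compound, run in parallel with the antiviral assay. Viable cells counted by MTT after 4 days or 5 days at 37 °C. CC50 is the concentration that lowers viability by 50%.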

MT4 [3] = assay: Selectivity Index measured as the ratio of CC50 to that of EC50 values.
[4] = tested on: Human immunodeficiency virus; assay: Effective concentration required to achieve 50% protection of MT-4 cells against the cytopathic effect of HIV-1 (HTLV-IIIB strain) and determined on 4th day after virus infection.; assay type: functional, organism-based; conditions: Human immunodeficiency virus 1, MT4; outline: as §1
[5] = tested on: Human immunodeficiency virus; assay: Effective concentration required to achieve 50% protection of MT-4 cells against the cytopathic effect of HIV-1 (HTLV-IIIRF strain) and determined on 4th day after virus infection.; assay type: functional, organism-based; conditions: Human immunodeficiency virus 1, MT4; outline: as §1
[6] = tested on: Human immunodeficiency virus; assay: Effective concentration required to achieve 50% protection of MT-4 cells against the cytopathic effect of HIV-2 ((LAV-2EHO strain) and determined on 4th day after virus infection.; assay type: functional, organism-based; conditions: Human immunodeficiency virus 1, MT4; outline: as §1
[7] = tested on: Human immunodeficiency virus; assay: Effective concentration required to achieve 50% protection of MT-4 cells against the cytopathic effect of HIV-2 (LAV-2ROD strain) and determined on 4th day after virus infection.; assay type: functional, organism-based; conditions: Human immunodeficiency virus 1, MT4; outline: as §1
[8] = tested on: Human immunodeficiency virus; assay: Cytotoxic concentration required to reduce the viability of mock-infected MT-4 cells (HIV-1 HTLV-IIIB strain) by 50% was determined on 4th day after virus infection.; assay type: functional; conditions: Human immunodeficiency virus 1, MT4; outline: as §2

Row | SMILES | EC50 [1] [µM] | CC50 (MT4 [2]) [µM] | Selectivity index (MT4 [3]) | EC50 [4] [µM] | EC50 [5] [µM] | EC50 [6] [µM] | EC50 [7] [µM] | CC50 [8] [µM]
1 | CSc1c(C)c(=O)[nH]c(=O)n1COCCO | > 250 | > 250 | – | – | – | – | – | –
2 | Cc1c(C#Cc2ccccc2)n(COCCO)c(=O)[nH]c1=O | > 14 | 14 | <1 | – | – | – | – | –
3 | Cc1c(SC2CCCCC2)n(COCCO)c(=O)[nH]c1=O | 8.2 | 664 | 81 | 7.7 | 7.9 | > 250 | > 250 | 440
4 | C=Cc1c(Sc2ccccc2)n(COCCO)c(=O)[nH]c1=O | 1.1 | 76 | 69 | – | – | – | – | –
5 | Cc1c(/C=C/c2ccccc2)n(COCCO)c(=O)[nH]c1=O | > 250 | > 250 | – | – | – | – | – | –
6 | C#Cc1c(Sc2ccccc2)n(COCCO)c(=O)[nH]c1=O | > 18 | 18 | <1 | – | – | – | – | –
7 | O=c1[nH]c(=O)n(COCCO)c(Sc2ccccc2)c1I | 3.6 | 20 | 5.6 | – | – | – | – | –
8 | O=c1[nH]c(=O)n(COCCO)c(Sc2ccccc2)c1/C=C/c1ccccc1 | 6 | 95 | 16 | – | – | – | – | –
9 | Nc1ncnc2c1ncn2[C@H]1CC[C@@H](CO)O1 | 6.3 | 890 | 141 | – | – | – | – | –
10 | Cc1c(C(O)c2ccccc2)n(COCCO)c(=O)[nH]c1=O (centres undefined) | > 400 | 400 | <1 | – | – | – | – | –
11 | CC#Cc1c(C)c(=O)[nH]c(=O)n1COCCO | > 250 | > 250 | – | – | – | – | – | –
12 | CCCCSc1c(C)c(=O)[nH]c(=O)n1COCCO | 130 | > 250 | – | – | – | – | – | –
13 | Cc1c(SC(C)(C)C)n(COCCO)c(=O)[nH]c1=O | > 366 | 366 | <1 | – | – | – | – | –
14 | CC(C)C(=O)c1c(Sc2ccccc2)n(COCCO)c(=O)[nH]c1=O | > 12 | 12 | <1 | – | – | – | – | –
15 | Cc1c(Cc2ccccc2)n(COCCO)c(=O)[nH]c1=O | 23 | 352 | 15 | – | – | – | – | –
16 | Cc1c(Sc2ccccc2)n(COCCO)c(=O)[nH]c1=O [HEPT] | 7 | 740 | – | 6.5 | 8.1 | > 250 | > 250 | > 500
17 | Nc1ccn([C@H]2CC[C@@H](CO)O2)c(=O)n1 [ZALCITABINE] | 0.3 | 40 | 133 | – | – | – | – | –

Now from value to compound, other results behind:

Row | EC50 [1] [µM] | SMILES | CC50 (MT4 [2]) [µM] | Selectivity index (MT4 [3]) | EC50 [4] [µM] | EC50 [5] [µM] | EC50 [6] [µM] | EC50 [7] [µM] | CC50 [8] [µM]
18 | > 21 | O=c1[nH]c(=O)n(COCCO)c(Sc2ccccc2)c1Sc1ccccc1 | 21 | <1 | – | – | – | – | –
19 | > 250 | C=Cc1c(C)c(=O)[nH]c(=O)n1COCCO | > 250 | – | – | – | – | – | –
20 | > 366 | Cc1c(C(=O)c2ccccc2)n(COCCO)c(=O)[nH]c1=O | 366 | <1 | – | – | – | – | –
21 | > 327 | Cc1c(Nc2ccccc2)n(COCCO)c(=O)[nH]c1=O | 327 | <1 | – | – | – | – | –
22 | > 180 | Cc1c(Br)n(COCCO)c(=O)[nH]c1=O | 180 | <1 | – | – | – | – | –
23 | > 3.4 | O=c1[nH]c(=O)n(COCCO)c(Sc2ccccc2)c1C#Cc1ccccc1 | 3.4 | <1 | – | – | – | – | –
24 | > 250 | Cc1c(Cl)n(COCCO)c(=O)[nH]c1=O | > 250 | – | – | – | – | – | –
25 | > 377 | Cc1c(NC2CCCCC2)n(COCCO)c(=O)[nH]c1=O | 337 | <1 | – | – | – | – | –
26 | 0.84 | O=c1[nH]c(=O)n(COCCO)c(Sc2ccccc2)c1C=C(c1ccccc1)c1ccccc1 | 21 | 25 | – | – | – | – | –
27 | > 5.5 | C#Cc1c(C)c(=O)[nH]c(=O)n1COCCO | 5.5 | <1 | – | – | – | – | –
28 | > 250 | C/C=C/c1c(C)c(=O)[nH]c(=O)n1COCCO | > 250 | – | – | – | – | – | –
29 | 85 | Cc1c(Oc2ccccc2)n(COCCO)c(=O)[nH]c1=O | 345 | 4.1 | – | – | – | – | –
30 | > 484 | COc1c(C)c(=O)[nH]c(=O)n1COCCO | 484 | <1 | – | – | – | – | –
31 | > 400 | Cc1c(OC2CCCCC2)n(COCCO)c(=O)[nH]c1=O | 400 | <1 | – | – | – | – | –
32 | > 13 | O=C(c1ccccc1)c1c(Sc2ccccc2)n(COCCO)c(=O)[nH]c1=O | 13 | <1 | – | – | – | – | –
33 | > 250 | CCSc1c(C)c(=O)[nH]c(=O)n1COCCO | > 250 | – | – | – | – | – | –
34 | > 23 | O=c1[nH]c(=O)n(COCCO)c(Sc2ccccc2)c1Cc1ccccc1 | 23 | <1 | – | – | – | – | –
35 | > 19 | CC#Cc1c(Sc2ccccc2)n(COCCO)c(=O)[nH]c1=O | 19 | <1 | – | – | – | – | –
36 | 0.016 | Cc1cn([C@H]2C[C@H](N=[N+]=[N-])[C@@H](CO)O2)c(=O)[nH]c1=O [ZIDOVUDINE] | 20 | 1250 | – | – | – | – | –
